ChEMBL document CHEMBL4184319, “Fluorescent-Labeled Selective Adenosine A2B Receptor Antagonist Enables Competition Binding Assay by Flow Cytometry” (J Med Chem, 2018)
Calls of active or inactive are those of the source. No cut-off for these calls is given here.

Experiments:
Adenosine receptor A1 = biological target: T1, Adenosine receptor A1 (Rattus norvegicus, UniProt P25099); assay: Displacement of [3H]CCPA from adenosine A1 receptor in rat brain cortical membranes after 90 mins by liquid scintillation counting method; type: cell membranes
T1 sequence (P25099 whole entry): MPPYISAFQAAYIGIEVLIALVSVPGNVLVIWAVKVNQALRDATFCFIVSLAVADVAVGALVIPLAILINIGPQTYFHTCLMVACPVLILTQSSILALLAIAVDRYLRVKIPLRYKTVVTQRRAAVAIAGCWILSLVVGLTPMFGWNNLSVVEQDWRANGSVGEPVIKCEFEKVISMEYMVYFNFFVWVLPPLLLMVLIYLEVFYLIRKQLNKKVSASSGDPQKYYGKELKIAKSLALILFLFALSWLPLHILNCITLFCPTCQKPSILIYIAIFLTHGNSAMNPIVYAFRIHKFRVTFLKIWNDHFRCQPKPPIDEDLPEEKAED
Outline: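 [³H]CCPA (1 nM) used with rat brain cortical or human A1-CHO membranes, 90 min at rt. Membranes pre-incubated 10-15 min with ADA 0.12 IU/mL. Nonspecific binding defined with 10 µM CADO. Compounds dissolved in DMSO, 2.5 % final. Filtration on GF/B filters with ice-cold Tris-HCl washes, then scintillation counting. Curves used 6-7 concentrations spanning 3 log units. At least three experiments, in duplicate (human) or triplicate (rat).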

Adenosine receptor A2a [1] = biological target: Adenosine receptor A2a (Rattus norvegicus, UniProt P30543); assay: Displacement of [3H]MSX-2 from adenosine A2A receptor in rat brain striatal membranes after 30 mins by liquid scintillation counting method; type: cell membranes, Striatum, Membrane
Outline: (§1)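 [³H]MSX-2 (1 nM) used with rat striatal or human A2A-HEK membranes, 30 min at rt. Membranes pre-incubated 10-15 min with ADA 0.12 IU/mL. DMSO 2.5 % final. GF/B filtration, then scintillation counting. Curves used 6-7 concentrations over 3 log units. At least three experiments, in duplicate (human) or triplicate (rat).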

Adenosine receptor A2a [2] = biological target: Adenosine receptor A2a (Homo sapiens, UniProt P29274); assay: Displacement of [3H]MSX-2 from recombinant human adenosine A2A receptor expressed in HEK cell membranes after 30 mins by liquid scintillation counting method
Outline: as §1, with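 “IU/mL. Nonspecific binding defined with 10 µM CGS15943.” for “IU/mL.”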

Adenosine receptor A2b [3] = biological target: T2, Adenosine receptor A2b (Rattus norvegicus, UniProt P29276); assay: Displacement of [3H]PSB-603 from recombinant rat adenosine A2B receptor expressed in CHO cell membranes after 75 mins by liquid scintillation counting method
T2 sequence (P29276 whole entry): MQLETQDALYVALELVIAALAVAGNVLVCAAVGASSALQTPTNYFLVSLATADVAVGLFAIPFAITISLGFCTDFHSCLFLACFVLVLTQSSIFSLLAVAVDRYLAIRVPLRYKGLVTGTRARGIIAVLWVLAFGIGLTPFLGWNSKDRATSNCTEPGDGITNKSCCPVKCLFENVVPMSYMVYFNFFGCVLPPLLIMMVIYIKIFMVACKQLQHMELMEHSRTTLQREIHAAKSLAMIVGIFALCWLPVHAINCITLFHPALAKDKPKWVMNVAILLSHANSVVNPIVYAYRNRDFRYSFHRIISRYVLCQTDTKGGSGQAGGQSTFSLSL
Outline: (§2)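 Membranes pre-incubated 10-15 min with ADA 0.12 IU/mL. DMSO 2.5 % final. Filtration on GF/B with ice-cold 50 mM Tris-HCl pH 7.4 containing 0.1 % BSA, then scintillation counting. Curves used 6-7 concentrations over 3 log units. At least three experiments.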

Adenosine receptor A2b [4] = biological target: T3, Adenosine receptor A2b (Mus musculus, UniProt Q60614); assay: Displacement of [3H]PSB-603 from recombinant mouse adenosine A2B receptor expressed in CHO cell membranes after 75 mins by liquid scintillation counting method
T3 sequence (Q60614 whole entry): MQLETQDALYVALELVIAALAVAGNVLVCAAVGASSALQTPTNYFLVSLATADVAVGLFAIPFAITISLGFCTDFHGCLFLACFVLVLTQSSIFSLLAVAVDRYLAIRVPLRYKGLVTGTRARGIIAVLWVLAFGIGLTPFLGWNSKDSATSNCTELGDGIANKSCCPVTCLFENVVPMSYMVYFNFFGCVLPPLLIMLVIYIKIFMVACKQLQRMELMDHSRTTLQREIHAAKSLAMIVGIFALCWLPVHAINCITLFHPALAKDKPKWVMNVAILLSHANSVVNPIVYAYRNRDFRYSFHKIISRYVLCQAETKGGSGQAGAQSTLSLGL
Outline: as §2, with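 “[³H]PSB-603 (0.3 nM) used with CHO membranes expressing human, mouse or rat A2BAR, 75 min at rt. Membranes” for “Membranes”, “IU/mL. Nonspecific binding defined with 10 µM DPCPX.” for “IU/mL.”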

[5] = Selectivity ratio of Ki for adenosine A2A receptor in rat brain striatal membranes to Ki for recombinant human adenosine A2B receptor expressed in CHO cell membranes; type: cell-based
Homo sapiens = organism: Homo sapiens; assay: Selectivity ratio of Ki for recombinant human adenosine A2A receptor expressed in HEK cell membranes to Ki for recombinant human adenosine A2B receptor expressed in CHO cell membranes; type: cell-based
Rattus norvegicus = organism: Rattus norvegicus; assay: Selectivity ratio of Ki for adenosine A2A receptor in rat brain striatal membranes to Ki for recombinant rat adenosine A2B receptor expressed in CHO cell membranes; type: cell-based
[6] = Selectivity ratio of Ki for recombinant human adenosine A3 receptor expressed in CHO cell membranes to Ki for recombinant mouse adenosine A2B receptor expressed in CHO cell membranes; type: cell-based
[7] = biological target: T4, Adenosine receptor A2b (Homo sapiens) (UniProt P29275); assay: Binding affinity to recombinant human adenosine A2B receptor expressed in CHO cell membranes at 100 nM after 15 mins by confocal microscopic method; type: cell-based
T4 sequence (whole entry): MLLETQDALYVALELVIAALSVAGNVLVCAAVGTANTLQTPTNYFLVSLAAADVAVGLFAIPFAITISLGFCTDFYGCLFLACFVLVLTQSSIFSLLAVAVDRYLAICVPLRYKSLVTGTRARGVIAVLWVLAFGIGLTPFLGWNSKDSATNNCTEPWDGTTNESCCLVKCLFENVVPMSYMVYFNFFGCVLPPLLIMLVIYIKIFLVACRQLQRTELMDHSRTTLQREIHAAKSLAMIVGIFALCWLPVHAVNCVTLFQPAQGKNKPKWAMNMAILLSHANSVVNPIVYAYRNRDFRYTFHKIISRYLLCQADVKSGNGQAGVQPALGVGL
Outline: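 Live CHO cells stably expressing human A2BAR (or wild-type CHO as control) grown on chambered coverslips to about 80 % confluency. Incubated with fluorescent ligand (100 nM) for 15 min at 37°C, alone or after 30 min pre-incubation with PSB-603 (100 nM) or DPCPX (1 µM). Confocal laser scanning imaging with identical settings across conditions. Three similar experiments.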

Adenosine receptor A2a (Homo sapiens, UniProt P29274), sequence (P29274 whole entry): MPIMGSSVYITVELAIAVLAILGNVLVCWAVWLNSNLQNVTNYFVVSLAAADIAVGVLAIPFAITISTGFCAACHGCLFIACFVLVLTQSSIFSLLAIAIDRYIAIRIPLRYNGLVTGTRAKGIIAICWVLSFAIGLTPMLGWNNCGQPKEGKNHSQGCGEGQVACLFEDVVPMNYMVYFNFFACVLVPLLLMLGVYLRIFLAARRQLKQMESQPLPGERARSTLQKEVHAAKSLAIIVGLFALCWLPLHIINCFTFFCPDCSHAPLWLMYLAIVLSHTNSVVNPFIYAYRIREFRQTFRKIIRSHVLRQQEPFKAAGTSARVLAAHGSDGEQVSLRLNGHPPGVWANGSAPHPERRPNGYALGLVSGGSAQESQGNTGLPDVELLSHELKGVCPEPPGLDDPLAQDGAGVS
Adenosine receptor A2a (Rattus norvegicus, UniProt P30543), sequence (P30543 whole entry): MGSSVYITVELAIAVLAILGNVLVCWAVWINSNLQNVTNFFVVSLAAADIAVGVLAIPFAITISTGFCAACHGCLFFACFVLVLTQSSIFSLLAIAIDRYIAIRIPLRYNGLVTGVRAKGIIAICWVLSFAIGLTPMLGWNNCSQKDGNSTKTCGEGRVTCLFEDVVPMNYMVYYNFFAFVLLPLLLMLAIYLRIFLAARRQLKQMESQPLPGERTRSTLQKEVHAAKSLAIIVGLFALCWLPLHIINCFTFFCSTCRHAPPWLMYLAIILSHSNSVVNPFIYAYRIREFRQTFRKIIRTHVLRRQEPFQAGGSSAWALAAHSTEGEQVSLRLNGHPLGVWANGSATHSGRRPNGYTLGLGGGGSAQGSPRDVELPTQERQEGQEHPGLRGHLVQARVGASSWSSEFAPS

Ki (Adenosine receptor A1): 422 nM | Ki (Adenosine receptor A2a [1]): > 10000 nM | Ki (Adenosine receptor A2a [2]): > 10000 nM | Ki (Adenosine receptor A2b [3]): 0.18 nM | Ki (Adenosine receptor A2b [4]): 1.32 nM | Activity [7]: Active
SMILES: CCCn1c(=O)[nH]c2nc(-c3ccc(OCC(=O)NCCC4=C5C(C)=CC(C)=[N+]5[B-](F)(F)n5c(C)cc(C)c54)cc3)[nH]c2c1=O
Ratio Ki [5]: > 150 | Ratio Ki (Homo sapiens): > 150 | Ratio Ki (Rattus norvegicus): > 150 | Ratio Ki [6]: > 1000
